Measurements reported in PMC10441566 (Acta biomaterialia, 2022).

How the values were obtained:
[1] = Microscale thermophoresis; type: binding; conditions: MST; for Hill coefficient / cooperativity factor (n) of binding with CS: Hill fit, n > 1 positive, n < 1 negative cooperativity
Outline: (§1)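 Peptide labeled with 5-FAM at the N-terminus was spun at 14,000 g for 10 min, then used at 200 nM. MST was run at 50% excitation and 40% MST power, room temperature, with 20 s traces. A Hill fit of ΔF_Norm gave Kd and n. n=3 independent runs, mean ± SD.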

[2] = Equilibrium intra-cartilage uptake of CPCs in bovine cartilage explants; conditions: 30 μM CPC, 24 h, 37°C; for Intra-cartilage uptake in presence of HA (comparison between CPCs): 3 mg/ml HA; for Intra-cartilage uptake in presence of BSA (comparison between CPCs) / Intra-cartilage equilibrium uptake ratio (RU): 12 mg/ml BSA; for Intra-cartilage equilibrium uptake ratio (RU): Healthy (simulated) SF: 3 mg/ml HA, 0.1 mg/ml DLPC in PBS pH 7.4, bath fluorescence, mean, n >= 6; for Reduction of intra-cartilage uptake in Healthy SF relative to PBS: Healthy SF vs PBS
γ-Globulin = experiment: Microscale thermophoresis; type: binding, bovine; conditions: MST; for Hill coefficient / cooperativity factor (n) of binding with γ-Globulin: Hill fit
Outline: as §1

[3] = solute concentration inside cartilage relative to surrounding bath; cited from earlier work
[4] = Microscale thermophoresis; type: binding; conditions: MST, HA titrated up to 2 μM (physiological SF concentration)
[5] = over 7-days desorption period; cited from earlier work
[6] = type: in vivo; conditions: quadriceps and patellar tendon, fat pad; rat, 24 h after IA injection, Cy5 label
Outline: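 Healthy male Wistar rats (8–10 weeks, 350–400 g) received 50 μl of 300 μM Cy5-labeled test peptide intra-articularly through the patellar tendon, with saline controls. Legs were flexed to spread the dose, and rats were killed at 24 h. Harvested knee tissues were imaged by confocal microscopy at 10X, with Z-stacks reconstructed to X-Z sections for penetration depth. N=6 joints per treatment.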

(AK)7AFAFAF [CPC +F]
Binding with CS-GAG compared with CPC +N [1]: stronger binding | Hill coefficient / cooperativity factor (n) of binding with CS [1]: 1.6

(AK)7ANANAN [CPC +N]
Hill coefficient / cooperativity factor (n) of binding with CS [1]: 0.8

RRRR(AARRR)3 R [CPC +14A]
Intra-cartilage uptake in presence of HA (comparison between CPCs) [2]: no significant difference | Intra-cartilage uptake in presence of BSA (comparison between CPCs) [2]: no significant difference | Intra-cartilage equilibrium uptake ratio (RU) ([2]; 12 mg/ml γ-Globulin): 80 | Reduction of intra-cartilage uptake in Healthy SF relative to PBS [2]: 4.5 x | Kd with γ-Globulin, fold lower than that of CPC +14N (γ-Globulin): 1.8 x | Hill coefficient / cooperativity factor (n) of binding with γ-Globulin (γ-Globulin): 0.67 | Intra-cartilage uptake [3]: 350 | Binding with HA as ligand [4]: completely unbound | Retained within cartilage [5]: > 95% | Confocal fluorescence signal in less GAG-rich tissues [6]: weak fluorescence signal

RRRR(NNRRR)3 R [CPC +14N]
Intra-cartilage uptake in presence of phospholipids (DLPC), comparison ([2]; 0.1 mg/ml DLPC): higher uptake than CPC +14A | Intra-cartilage uptake in presence of HA (comparison between CPCs) [2]: no significant difference | Intra-cartilage uptake in presence of BSA (comparison between CPCs) [2]: no significant difference | Intra-cartilage uptake relative to CPC +14A (fold higher) ([2]; 12 mg/ml γ-Globulin): 2.8 x | Intra-cartilage equilibrium uptake ratio (RU) ([2]; 12 mg/ml γ-Globulin): 120 | Reduction of intra-cartilage uptake in Healthy SF relative to PBS [2]: 2.7 x | Intra-cartilage uptake relative to CPC +14A (fold higher) ([2]; Healthy SF): 1.5 x | Intra-cartilage uptake relative to CPC +14A (fold higher) ([2]; OA SF): 2 x | Hill coefficient / cooperativity factor (n) of binding with γ-Globulin (γ-Globulin): 0.67 | Binding with HA as ligand [4]: completely unbound | Hill coefficient / cooperativity factor (n) of binding with CS [1]: 1.6 | Confocal fluorescence signal in less GAG-rich tissues [6]: weak fluorescence signal
